Entries after “also recorded” stand apart in the source; their conditions may differ.
Legend:
[1] = pH 6.5; background statement, no reference given; cited from earlier work
MATE2 = conditions: cited from earlier work
[2] = Plasma PK, multiple ascending dose; assay type: in vivo, human; conditions: for AUCτ (dn) / Cmax (dn): dose normalized; for AUCτ (dn) / Cmax (dn) / AUCτ / Cmax: geometric mean (CV %); for Tmax: median (range); for t1/2: arithmetic mean (SD)
MRP3 = conditions: cited from earlier work
[3] = tested on: CYP1A2, CYP2D6, and CYP3A; conditions: cited from earlier work
[4] = Plasma PK, single ascending dose; assay type: in vivo, human; conditions: for t1/2: arithmetic mean (SD); for AUCinf (dn) / Cmax (dn): dose normalized; for AUCinf (dn) / Cmax (dn) / AUCinf / Cmax: geometric mean (CV %); for Tmax: median (range)
Outline: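 Healthy volunteers were randomized 3:1 to test compound or placebo, given as a single oral dose of 3–1,600 mg (tablets; suspension for 3 mg) after an overnight fast of ≥8 h. Plasma was sampled predose and at 0.5–72 h. Assay LLOQ was 1 ng/mL. Parameters came from noncompartmental analysis, were dose-normalized to 1 mg, and were reported as geometric mean (CV), with Tmax excepted.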

[5] = MAD day 1 fed Japanese cohort 400 mg q.d.
[6] = MAD day 10 fed Japanese cohort 400 mg q.d.
[7] = SAD 1,600 mg single dose fasted

dose proportionality of AUCτ and Cmax ([2]; MAD 30–400 mg q.d.): less‐than‐dose‐proportional
dose proportionality of AUCτ and Cmax ([2]; MAD 400–1,200 mg q.d.): dose‐proportional
AUCτ (dn) ([2]; MAD day 1 fed 30 mg q.d.): 22.1 (25) ng.hour/mL/mg
Cmax (dn) ([2]; MAD day 1 fed 30 mg q.d.): 2.8 (24) ng/mL/mg
AUCτ ([2]; MAD day 1 fed 30 mg q.d.): 662.8 (25) ng.hour/mL
Cmax ([2]; MAD day 1 fed 30 mg q.d.): 83.5 (24) ng/mL
Tmax ([2]; MAD day 1 fed 30 mg q.d.): 3.0 (2.0–6.0) hour
AUCτ (dn) ([2]; MAD day 1 fed 100 mg q.d.): 18.0 (23) ng.hour/mL/mg
Cmax (dn) ([2]; MAD day 1 fed 100 mg q.d.): 2.7 (20) ng/mL/mg
AUCτ ([2]; MAD day 1 fed 100 mg q.d.): 1,803.0 (23) ng.hour/mL
Cmax ([2]; MAD day 1 fed 100 mg q.d.): 267.2 (20) ng/mL
Tmax ([2]; MAD day 1 fed 100 mg q.d.): 4.0 (1.0–4.0) hour
AUCτ ([2]; MAD day 1 fed 200 mg b.i.d., tau = 12 hours): 1,646.0 (70) ng.hour/mL
Cmax (dn) ([2]; MAD day 1 fed 200 mg b.i.d.): 1.5 (67) ng/mL/mg
Cmax ([2]; MAD day 1 fed 200 mg b.i.d.): 289.8 (67) ng/mL
Tmax ([2]; MAD day 1 fed 200 mg b.i.d.): 4.0 (2.0–6.0) hour
AUCτ (dn) ([2]; MAD day 1 fed 400 mg q.d.): 11.1 (67) ng.hour/mL/mg
Cmax (dn) ([2]; MAD day 1 fed 400 mg q.d.): 1.5 (33) ng/mL/mg
AUCτ ([2]; MAD day 1 fed 400 mg q.d.): 4,424.0 (67) ng.hour/mL
Cmax ([2]; MAD day 1 fed 400 mg q.d.): 585.9 (33) ng/mL
Tmax ([2]; MAD day 1 fed 400 mg q.d.): 3.0 (2.0–6.0) hour
AUCτ (dn) ([2]; MAD day 1 fed 1,200 mg q.d.): 14.2 (20) ng.hour/mL/mg
Cmax (dn) ([2]; MAD day 1 fed 1,200 mg q.d.): 1.7 (10) ng/mL/mg
AUCτ ([2]; MAD day 1 fed 1,200 mg q.d.): 17,090.0 (20) ng.hour/mL
Cmax ([2]; MAD day 1 fed 1,200 mg q.d.): 2,023.0 (10) ng/mL
Tmax ([2]; MAD day 1 fed 1,200 mg q.d.): 2.0 (2.0–4.0) hour
AUCτ [2, 5]: 6,038.0 (29) ng.hour/mL
Cmax [2, 5]: 695.5 (19) ng/mL
Tmax [2, 5]: 4.0 (2.0–4.0) hour
median Tmax ([2]; MAD day 10, standard meal, all doses (30–1,200 mg)): 4 h
t1/2 ([2]; MAD day 10 fed 30 mg q.d.): 8.8 (5.8) hour
AUCτ (dn) ([2]; MAD day 10 fed 30 mg q.d.): 25.1 (32) ng.hour/mL/mg
Cmax (dn) ([2]; MAD day 10 fed 30 mg q.d.): 2.8 (27) ng/mL/mg
AUCτ ([2]; MAD day 10 fed 30 mg q.d.): 752.9 (32) ng.hour/mL
Cmax ([2]; MAD day 10 fed 30 mg q.d.): 85.3 (27) ng/mL
Tmax ([2]; MAD day 10 fed 30 mg q.d.): 4.0 (4.0–6.0) hour
t1/2 ([2]; MAD day 10 fed 100 mg q.d.): 12.7 (12.7) hour
AUCτ (dn) ([2]; MAD day 10 fed 100 mg q.d.): 19.5 (33) ng.hour/mL/mg
Cmax (dn) ([2]; MAD day 10 fed 100 mg q.d.): 2.6 (30) ng/mL/mg
AUCτ ([2]; MAD day 10 fed 100 mg q.d.): 1,952.0 (33) ng.hour/mL
Cmax ([2]; MAD day 10 fed 100 mg q.d.): 263.2 (30) ng/mL
Tmax ([2]; MAD day 10 fed 100 mg q.d.): 4.0 (2.0–4.0) hour
AUCτ ([2]; MAD day 10 fed 200 mg b.i.d., tau = 12 hours): 2,010.0 (49) ng.hour/mL
t1/2 ([2]; MAD day 10 fed 200 mg b.i.d.): 26.9 (8.1) hour
Cmax (dn) ([2]; MAD day 10 fed 200 mg b.i.d.): 1.7 (46) ng/mL/mg
Cmax ([2]; MAD day 10 fed 200 mg b.i.d.): 339.5 (46) ng/mL
Tmax ([2]; MAD day 10 fed 200 mg b.i.d.): 4.0 (2.0–4.0) hour
t1/2 ([2]; MAD day 10 fed 400 mg q.d.): 7.5 (2.6) hour
AUCτ (dn) ([2]; MAD day 10 fed 400 mg q.d.): 13.6 (57) ng.hour/mL/mg
Cmax (dn) ([2]; MAD day 10 fed 400 mg q.d.): 1.7 (37) ng/mL/mg
AUCτ ([2]; MAD day 10 fed 400 mg q.d.): 5,420.0 (57) ng.hour/mL
Cmax ([2]; MAD day 10 fed 400 mg q.d.): 667.3 (37) ng/mL
Tmax ([2]; MAD day 10 fed 400 mg q.d.): 4.0 (2.0–6.0) hour
t1/2 ([2]; MAD day 10 fed 1,200 mg q.d.): 34.3 (21.9) hour
AUCτ (dn) ([2]; MAD day 10 fed 1,200 mg q.d.): 12.4 (31) ng.hour/mL/mg
Cmax (dn) ([2]; MAD day 10 fed 1,200 mg q.d.): 1.5 (21) ng/mL/mg
AUCτ ([2]; MAD day 10 fed 1,200 mg q.d.): 14,890.0 (31) ng.hour/mL
Cmax ([2]; MAD day 10 fed 1,200 mg q.d.): 1,855.0 (21) ng/mL
Tmax ([2]; MAD day 10 fed 1,200 mg q.d.): 4.0 (2.0–4.0) hour
t1/2 [2, 6]: 7.4 (4.8) hour
AUCτ [2, 6]: 7,194.0 (20) ng.hour/mL
Cmax [2, 6]: 887.0 (11) ng/mL
Tmax [2, 6]: 4.0 (2.0–6.0) hour
plasma accumulation ([2]; after multiple dosing, q.d. and b.i.d.): < 1.5 fold
steady‐state reached by ([2]; both q.d. and b.i.d. dosing): ≤ 2 days
t1/2 ([4]; SAD 3 mg single dose fasted): 3.6 (1.3) hour
AUCinf (dn) ([4]; SAD 3 mg single dose fasted): 15.9 (59) ng.hour/mL/mg
Cmax (dn) ([4]; SAD 3 mg single dose fasted): 2.6 (38) ng/mL/mg
AUCinf ([4]; SAD 3 mg single dose fasted): 47.6 (59) ng.hour/mL
Cmax ([4]; SAD 3 mg single dose fasted): 7.8 (38) ng/mL
Tmax ([4]; SAD 3 mg single dose fasted): 2.0 (1.0–2.0) hour
t1/2 ([4]; SAD 10 mg single dose fasted): 6.0 (1.9) hour
AUCinf (dn) ([4]; SAD 10 mg single dose fasted): 36.9 (67) ng.hour/mL/mg
Cmax (dn) ([4]; SAD 10 mg single dose fasted): 4.7 (35) ng/mL/mg
AUCinf ([4]; SAD 10 mg single dose fasted): 369.3 (67) ng.hour/mL
Cmax ([4]; SAD 10 mg single dose fasted): 47.1 (35) ng/mL
Tmax ([4]; SAD 10 mg single dose fasted): 2.0 (1.0–4.0) hour
t1/2 ([4]; SAD 30 mg single dose fasted): 19.7 (9.5) hour
AUCinf (dn) ([4]; SAD 30 mg single dose fasted): 28.3 (41) ng.hour/mL/mg
Cmax (dn) ([4]; SAD 30 mg single dose fasted): 2.6 (34) ng/mL/mg
AUCinf ([4]; SAD 30 mg single dose fasted): 848.4 (40) ng.hour/mL
Cmax ([4]; SAD 30 mg single dose fasted): 77.9 (34) ng/mL
Tmax ([4]; SAD 30 mg single dose fasted): 2.0 (1.0–4.0) hour
t1/2 ([4]; SAD 100 mg single dose fasted): 38.8 (36.0) hour
AUCinf (dn) ([4]; SAD 100 mg single dose fasted): 15.8 (42) ng.hour/mL/mg
Cmax (dn) ([4]; SAD 100 mg single dose fasted): 1.7 (55) ng/mL/mg
AUCinf ([4]; SAD 100 mg single dose fasted): 1,582.0 (42) ng.hour/mL
Cmax ([4]; SAD 100 mg single dose fasted): 166.8 (55) ng/mL
Tmax ([4]; SAD 100 mg single dose fasted): 2.0 (2.0–6.0) hour
t1/2 ([4]; SAD 400 mg single dose fasted): 16.3 (9.3) hour
AUCinf (dn) ([4]; SAD 400 mg single dose fasted): 7.6 (65) ng.hour/mL/mg
Cmax (dn) ([4]; SAD 400 mg single dose fasted): 1.0 (62) ng/mL/mg
AUCinf ([4]; SAD 400 mg single dose fasted): 3,056.0 (65) ng.hour/mL
Cmax ([4]; SAD 400 mg single dose fasted): 404.8 (62) ng/mL
Tmax ([4]; SAD 400 mg single dose fasted): 2.0 (0.5–4.0) hour
t1/2 [4, 7]: 22.2 (24.6) hour
AUCinf (dn) [4, 7]: 7.4 (25) ng.hour/mL/mg
Cmax (dn) [4, 7]: 0.8 (25) ng/mL/mg
AUCinf [4, 7]: 11,790.0 (25) ng.hour/mL
Cmax [4, 7]: 1,218.0 (25) ng/mL
Tmax [4, 7]: 2.0 (0.5–4.0) hour
dose proportionality of AUCinf and Cmax ([4]; SAD doses of 3–10 mg): greater than dose‐proportional
dose proportionality of AUCinf and Cmax ([4]; SAD doses of 10–400 mg): less than dose‐proportional
dose proportionality of AUCinf and Cmax ([4]; SAD doses of 400–1,600 mg): dose‐proportional
median Tmax ([4]; fasted state, SAD, overall): 2 h
Compound: Cn1cc(-c2cn3nccc3c(-c3cnn([C@]4(CC#N)C[C@@H](C#N)C4)c3)n2)cn1 [PF‐06826647]
solubility [1]: ~ 0.3 μg/mL
inhibition of transporter protein MATE2 (MATE2): MATE2 inhibition; also recorded: inhibitor of the MATE2 renal transporter
inhibition of transporter protein MRP3 (MRP3): minimal inhibition
major human clearance pathway [3]: cytochrome P450 (CYP)‐mediated (via CYP1A2, CYP2D6, and CYP3A) metabolism
